In the RNAGym collection of RNA variant scans (doi:10.1126/science.aae0568):
This sample holds only a part of the variants without activity.

B1: tRNA (parent)
chain: GUUCCGUUGGCGUAAUGGUAACGCGUCUCCCUCCUAAGGAGAAGACUGCGGGUUCGAGUCCCGUACGGAACG

Variants of: B1
Assay: yeast fitness relative to wild type (ratio to wild type); higher = fitter; tRNA-Arg(CCU), competitive growth, 37 C, YPD
Summary of the method: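 Gene amplicons from the start population and from each of six end populations were read by 100-nucleotide paired-end sequencing. Those end populations came from pooled Saccharomyces cerevisiae strains carrying tRNA-Arg(CCU) gene variants at the native locus, competed in YPD at 37°C for 24 hours. Fitness relative to wild type was worked out from changes in genotype frequencies. Genotypes needed ≥ 100 starting reads, and estimates < 0.5 were set to 0.5.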

Question: Which yeast fitness does the source give for C11G A36C G52C G56A here?
Answer: ≤ 0.5

Question: With C11G C30A G52A A65U as the variant, how does the yeast fitness read?
Answer: ≤ 0.5

Question: Which yeast fitness does the source give for C11G C29G C49U G63A here?
Answer: ≤ 0.5

Question: For C11G A37C A42U, which yeast fitness is on record?
Answer: ≤ 0.5

Question: For C11G A43U G67C, which yeast fitness is on record?
Answer: 0.505

Question: With C11G A21G G51C as the variant, how does the yeast fitness read?
Answer: 0.872

Question: With C11A G23C A42U as the variant, how does the yeast fitness read?
Answer: ≤ 0.5

Question: For C11G C60G, which yeast fitness is on record?
Answer: 0.713

Question: With C11G A21U as the variant, how does the yeast fitness read?
Answer: 0.536

Question: Which yeast fitness does the source give for C11G A36C G56A A69U here?
Answer: ≤ 0.5

Question: With C11G C30A C31G G50A as the variant, how does the yeast fitness read?
Answer: ≤ 0.5

Question: With C11G C30U G67C as the variant, how does the yeast fitness read?
Answer: ≤ 0.5

Question: With C11G A14G U26A U35A as the variant, how does the yeast fitness read?
Answer: ≤ 0.5

Question: With C11A G23C C49G as the variant, how does the yeast fitness read?
Answer: ≤ 0.5

Question: With C11G G12A C27G as the variant, how does the yeast fitness read?
Answer: 0.669

Question: For C11G C34G A36G G48C, which yeast fitness is on record?
Answer: ≤ 0.5

Question: For C11A U32C A70C, which yeast fitness is on record?
Answer: 0.549

Question: For C11G A21U C24G G51A G68A, which yeast fitness is on record?
Answer: ≤ 0.5

Question: For C11G C29A C60U U64A, which yeast fitness is on record?
Answer: ≤ 0.5

Question: For C11G C29G U35C A45U, which yeast fitness is on record?
Answer: ≤ 0.5

Question: Which yeast fitness does the source give for C11G A14U C34A here?
Answer: 0.528

Question: For C11G A37G G50A, which yeast fitness is on record?
Answer: ≤ 0.5

Question: With C11G A37G G38A A45U A70G as the variant, how does the yeast fitness read?
Answer: ≤ 0.5

Question: Which yeast fitness does the source give for C11G A20U C29A C30U C46G here?
Answer: ≤ 0.5

Question: With C11G A36C G56A A70U as the variant, how does the yeast fitness read?
Answer: ≤ 0.5

Question: Which yeast fitness does the source give for C11G A15C A45C here?
Answer: ≤ 0.5

Question: Which yeast fitness does the source give for C11G A14G G23A C46A G68U here?
Answer: ≤ 0.5

Question: With C11G C24G C27A U28C C33U A65U as the variant, how does the yeast fitness read?
Answer: ≤ 0.5

Question: Which yeast fitness does the source give for C11G A42U C49U C62U here?
Answer: ≤ 0.5

Question: With C11A U16C G18C A36G G56C as the variant, how does the yeast fitness read?
Answer: ≤ 0.5

Question: With C11G C24U C34A A37C C55G as the variant, how does the yeast fitness read?
Answer: 0.526

Question: Which yeast fitness does the source give for C11G C24A C66G here?
Answer: ≤ 0.5

Question: With C11G A15C G18A C30G U47G G67A as the variant, how does the yeast fitness read?
Answer: 0.656

Question: With C11G A57U as the variant, how does the yeast fitness read?
Answer: ≤ 0.5

Question: For C11G A57G, which yeast fitness is on record?
Answer: 0.624

Question: For C11A G41A C66G, which yeast fitness is on record?
Answer: 0.536

Question: For C11A G50C, which yeast fitness is on record?
Answer: ≤ 0.5

Question: Which yeast fitness does the source give for C11A U16C U32G G48A C49G C55A here?
Answer: ≤ 0.5

Question: Which yeast fitness does the source give for C11G A14U C34A A69C here?
Answer: ≤ 0.5

Question: Which yeast fitness does the source give for C11G C24U A42C A65C here?
Answer: ≤ 0.5

Question: For C11G C31G C34U A40C, which yeast fitness is on record?
Answer: ≤ 0.5

Question: Which yeast fitness does the source give for C11A U59C C61A C62U here?
Answer: ≤ 0.5

Question: For C11G A14U G17A A36G G41A C55G C61A, which yeast fitness is on record?
Answer: ≤ 0.5

Question: With C11G C24U C62U G68C as the variant, how does the yeast fitness read?
Answer: ≤ 0.5

Question: Which yeast fitness does the source give for C11A G67A A70G here?
Answer: 0.562

Question: Which yeast fitness does the source give for C11A U19G A36G C49U U54C A69C here?
Answer: ≤ 0.5

Question: For C11G A14C C30G A45G U53C, which yeast fitness is on record?
Answer: 0.531

Question: For C11A G18A C49A C62G, which yeast fitness is on record?
Answer: ≤ 0.5

Question: For C11G A20C C24G G58A G67C, which yeast fitness is on record?
Answer: ≤ 0.5

Question: For C11G A15C G17A G18C, which yeast fitness is on record?
Answer: ≤ 0.5

Question: Which yeast fitness does the source give for C11G C62U G63A here?
Answer: ≤ 0.5

Question: Which yeast fitness does the source give for C11G A36C C49A here?
Answer: ≤ 0.5

Question: For C11G G12C A40G U47C G50C, which yeast fitness is on record?
Answer: 0.897

Question: For C11G C27U C60A, which yeast fitness is on record?
Answer: 0.535

Question: Which yeast fitness does the source give for C11G C24G U54C G67C here?
Answer: ≤ 0.5

Question: With C11G G12C C60G as the variant, how does the yeast fitness read?
Answer: ≤ 0.5

Question: With C11G A14U A36U G38C as the variant, how does the yeast fitness read?
Answer: 0.553

Question: For C11A U19A C29A U32A G44U G58A, which yeast fitness is on record?
Answer: ≤ 0.5

Question: For C11G C34A A36U G48A G52C C60A, which yeast fitness is on record?
Answer: 0.646

Question: For C11G C29G C33U C46A C49G G68C, which yeast fitness is on record?
Answer: ≤ 0.5

Question: For C11A G18A A36G A42C C66U, which yeast fitness is on record?
Answer: 0.658

Question: For C11G A14C C55G A57U G67A, which yeast fitness is on record?
Answer: ≤ 0.5

Question: For C11A U59C C66U A70C, which yeast fitness is on record?
Answer: ≤ 0.5

Question: For C11A U16C G18C A45C A57C G68C, which yeast fitness is on record?
Answer: 0.546

Question: With C11A U59A as the variant, how does the yeast fitness read?
Answer: 0.629

Question: Which yeast fitness does the source give for C11G C29U C34U here?
Answer: 0.506

Question: For C11G C24U U28C C66G, which yeast fitness is on record?
Answer: ≤ 0.5

Question: For C11A G23A U32C U47C, which yeast fitness is on record?
Answer: ≤ 0.5

Question: With C11G C49U G50A C61U as the variant, how does the yeast fitness read?
Answer: ≤ 0.5

Question: With C11G A21U U47A G63C as the variant, how does the yeast fitness read?
Answer: ≤ 0.5

Question: Which yeast fitness does the source give for C11A U13G G51A here?
Answer: ≤ 0.5

Question: For C11A U28C A43G A65C, which yeast fitness is on record?
Answer: ≤ 0.5

Question: For C11G C62G, which yeast fitness is on record?
Answer: 0.642

Question: Which yeast fitness does the source give for C11G A15U A36U here?
Answer: ≤ 0.5

Question: With C11G A20G G44C U54C C62A as the variant, how does the yeast fitness read?
Answer: 0.87

Question: For C11G C30G C31G U32A C66U, which yeast fitness is on record?
Answer: 0.551

Question: For C11A U13A A20U C29G A36G C46U G58A, which yeast fitness is on record?
Answer: ≤ 0.5

Question: For C11G A14G A21U A36G, which yeast fitness is on record?
Answer: ≤ 0.5

Question: For C11G A40C C46U C60A, which yeast fitness is on record?
Answer: ≤ 0.5

Question: Which yeast fitness does the source give for C11G A14C A42U G51C C60U here?
Answer: ≤ 0.5

Question: With C11A G23U A36U as the variant, how does the yeast fitness read?
Answer: ≤ 0.5

Question: Which yeast fitness does the source give for C11A G48A C55U here?
Answer: ≤ 0.5

Question: Which yeast fitness does the source give for C11G C34G G48A here?
Answer: ≤ 0.5

Question: For C11A U13A A20G C61U A69C, which yeast fitness is on record?
Answer: ≤ 0.5
